Results taken from ChEMBL document CHEMBL1255409, “In vitro activity of ceftaroline against 623 diverse strains of anaerobic bacteria” (2010).

Tests used:
Type in all cases: functional
[1] = tested on: Bacteroides ovatus; assay: Antimicrobial activity against Bacteroides ovatus under anaerobic conditions after 44 hrs by CLSI-M11-47 protocol based agar dilution method
How it was run: (§1)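 Reference agar dilution per CLSI M11-A7 with plates made on test day. Clinical isolates were stored at −70°C in 20% skim milk, subcultured twice, and 48-h cell paste was suspended in brucella broth to 0.5 McFarland. About 10^5 CFU/spot was applied with a Steers replicator. Plates were incubated 44 h at 37°C anaerobically. MIC was the lowest concentration giving complete inhibition or marked growth reduction versus the drug-free control.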

[2] = tested on: Phocaeicola vulgatus; assay: Antimicrobial activity against Bacteroides vulgatus under anaerobic conditions after 44 hrs by CLSI-M11-47 protocol based agar dilution method; how it was run: as §1
[3] = tested on: Prevotella intermedia; assay: Antimicrobial activity against Prevotella intermedia under anaerobic conditions after 44 hrs by CLSI-M11-47 protocol based agar dilution method
How it was run: (§2)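 Clinical isolates were stored at −70°C in 20% skim milk and identified phenotypically or by partial 16S rRNA sequencing. Each strain was subcultured twice from frozen stock. Cell paste from 48-h cultures was suspended in brucella broth to a 0.5 McFarland standard. About 10^5 CFU per spot were applied by Steers replicator to agar dilution plates prepared on the day of testing. Plates were incubated 44 h at 37°C in an anaerobic chamber. MIC was taken as the lowest concentration giving complete inhibition or marked reduction of growth versus the drug-free control.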

[4] = tested on: Prevotella disiens; assay: Antimicrobial activity against Prevotella disiens under anaerobic conditions after 44 hrs by CLSI-M11-47 protocol based agar dilution method; how it was run: as §2
[5] = tested on: Prevotella tannerae; assay: Antimicrobial activity against Prevotella tannerae under anaerobic conditions after 44 hrs by CLSI-M11-47 protocol based agar dilution method; settings: Alloprevotella tannerae; how it was run: as §2
[6] = tested on: Porphyromonas asaccharolytica; assay: Antimicrobial activity against Porphyromonas asaccharolyticus under anaerobic conditions after 44 hrs by CLSI-M11-47 protocol based agar dilution method; how it was run: as §2
[7] = tested on: Fusobacterium nucleatum; assay: Antimicrobial activity against Fusobacterium nucleatum under anaerobic conditions after 44 hrs by CLSI-M11-47 protocol based agar dilution method; how it was run: as §2
[8] = tested on: Fusobacterium necrophorum; assay: Antimicrobial activity against Fusobacterium necrophorum under anaerobic conditions after 44 hrs by CLSI-M11-47 protocol based agar dilution method; how it was run: as §1
[9] = tested on: Veillonella; assay: Antimicrobial activity against Veillonella spp. under anaerobic conditions after 44 hrs by CLSI-M11-47 protocol based agar dilution method; how it was run: as §2
[10] = tested on: Anaerococcus prevotii; assay: Antimicrobial activity against Anaerococcus prevotii under anaerobic conditions after 44 hrs by CLSI-M11-47 protocol based agar dilution method; how it was run: as §1
[11] = tested on: Finegoldia magna; assay: Antimicrobial activity against Finegoldia magna under anaerobic conditions after 44 hrs by CLSI-M11-47 protocol based agar dilution method; how it was run: as §1
[12] = tested on: Peptoniphilus asaccharolyticus; assay: Antimicrobial activity against Peptoniphilus asaccharolyticus under anaerobic conditions after 44 hrs by CLSI-M11-47 protocol based agar dilution method; how it was run: as §2
[13] = tested on: Peptostreptococcus anaerobius; assay: Antimicrobial activity against Peptostreptococcus anaerobius under anaerobic conditions after 44 hrs by CLSI-M11-47 protocol based agar dilution method; how it was run: as §2
[14] = tested on: Peptostreptococcus stomatis; assay: Antimicrobial activity against Peptostreptococcus stomatis under anaerobic conditions after 44 hrs by CLSI-M11-47 protocol based agar dilution method; how it was run: as §2
[15] = tested on: Anaerococcus lactolyticus; assay: Antimicrobial activity against Anaerococcus lactolyticus under anaerobic conditions after 44 hrs by CLSI-M11-47 protocol based agar dilution method; how it was run: as §1
[16] = tested on: Gemella morbillorum; assay: Antimicrobial activity against Gemella morbillorum under anaerobic conditions after 44 hrs by CLSI-M11-47 protocol based agar dilution method; how it was run: as §2
[17] = tested on: Peptoniphilus harei; assay: Antimicrobial activity against Peptoniphilus harei under anaerobic conditions after 44 hrs by CLSI-M11-47 protocol based agar dilution method; how it was run: as §2
[18] = tested on: Actinomyces israelii; assay: Antimicrobial activity against Actinomyces israelii under anaerobic conditions after 44 hrs by CLSI-M11-47 protocol based agar dilution method; how it was run: as §1
[19] = tested on: Schaalia meyeri; assay: Antimicrobial activity against Actinomyces meyeri under anaerobic conditions after 44 hrs by CLSI-M11-47 protocol based agar dilution method; how it was run: as §1
[20] = tested on: Schaalia odontolytica; assay: Antimicrobial activity against Actinomyces odontolyticus under anaerobic conditions after 44 hrs by CLSI-M11-47 protocol based agar dilution method; how it was run: as §1
[21] = tested on: Cutibacterium acnes; assay: Antimicrobial activity against Propionibacterium acnes under anaerobic conditions after 44 hrs by CLSI-M11-47 protocol based agar dilution method; how it was run: as §2
[22] = tested on: Eggerthella lenta; assay: Antimicrobial activity against Eggerthella lenta under anaerobic conditions after 44 hrs by CLSI-M11-47 protocol based agar dilution method; how it was run: as §1
[23] = tested on: Collinsella aerofaciens; assay: Antimicrobial activity against Colinsella aerofaciens under anaerobic conditions after 44 hrs by CLSI-M11-47 protocol based agar dilution method; how it was run: as §1
[24] = tested on: Eubacterium contortum; assay: Antimicrobial activity against Eubacterium contortum under anaerobic conditions after 44 hrs by CLSI-M11-47 protocol based agar dilution method; settings: Faecalicatena contorta; how it was run: as §1
[25] = tested on: Mogibacterium timidum; assay: Antimicrobial activity against Mogibacterium timidum under anaerobic conditions after 44 hrs by CLSI-M11-47 protocol based agar dilution method; how it was run: as §2
[26] = tested on: Lacticaseibacillus rhamnosus; assay: Antimicrobial activity against Lactobacillus rhamnosus under anaerobic conditions after 44 hrs by CLSI-M11-47 protocol based agar dilution method; how it was run: as §2
[27] = tested on: [Clostridium] innocuum; assay: Antimicrobial activity against Clostridium […] under anaerobic conditions after 44 hrs by CLSI-M11-47 protocol based agar dilution method; how it was run: as §1
[28] = tested on: Enterocloster clostridioformis; assay: Antimicrobial activity against Clostridium clostridioforme under anaerobic conditions after 44 hrs by CLSI-M11-47 protocol based agar dilution method; how it was run: as §1
[29] = tested on: Clostridium cadaveris; assay: Antimicrobial activity against Clostridium cadaveris under anaerobic conditions after 44 hrs by CLSI-M11-47 protocol based agar dilution method; how it was run: as §1
[30] = tested on: Clostridium hylemonae; assay: Antimicrobial activity against Clostridium hylemonae under anaerobic conditions after 44 hrs by CLSI-M11-47 protocol based agar dilution method; how it was run: as §1
[31] = tested on: Clostridium paraputrificum; assay: Antimicrobial activity against Clostridium paraputrificum under anaerobic conditions after 44 hrs by CLSI-M11-47 protocol based agar dilution method; how it was run: as §1
[32] = tested on: Eubacterium limosum; assay: Antimicrobial activity against Eubacterium limosum under anaerobic conditions after 44 hrs by CLSI-M11-47 protocol based agar dilution method; how it was run: as §1

CCO/N=C(\C(=O)N[C@@H]1C(=O)N2C(C(=O)[O-])=C(Sc3nc(-c4cc[n+](C)cc4)cs3)CS[C@H]12)c1nsc(NP(=O)(O)O)n1 [CEFTAROLINE FOSAMIL]
≤ 8 ng/mL: MIC50 [21]
64 µg/mL: MIC50 [1] | MIC50 [2]
8 µg/mL: MIC50 [22]
2 µg/mL: MIC50 [4] | MIC50 [5] | MIC90 [27] | MIC90 [28]
1 µg/mL: MIC50 [3] | MIC90 [15] | MIC90 [16] | MIC90 [17] | MIC90 [26] | MIC50 [27] | MIC50 [28]
0.015 µg/mL: MIC50 [6] | MIC50 [18] | MIC50 [19] | MIC50 [20]
0.5 µg/mL: MIC90 [9] | MIC90 [11] | MIC50 [13] | MIC50 [14] | MIC50 [26] | MIC50 [29] | MIC50 [30] | MIC50 [31]
≤ 0.08 µg/mL: MIC50 [7]
0.03 µg/mL: MIC90 [6] | MIC50 [8] | MIC50 [10]
32 µg/mL: MIC90 [4] | MIC90 [5]
0.25 µg/mL: MIC50 [11] | MIC90 [12] | MIC90 [18] | MIC90 [19] | MIC90 [20] | MIC90 [23] | MIC90 [24] | MIC90 [25] | MIC90 [32]
4 µg/mL: MIC90 [13] | MIC90 [14]
0.06 µg/mL: MIC90 [8] | MIC50 [12] | MIC50 [15] | MIC50 [16] | MIC50 [17] | MIC90 [21]
0.125 µg/mL: MIC90 [7] | MIC50 [9] | MIC90 [10] | MIC50 [23] | MIC50 [24] | MIC50 [25] | MIC50 [32]
> 64 µg/mL: MIC90 [1] | MIC90 [2]
16 µg/mL: MIC90 [3] | MIC90 [22] | MIC90 [29] | MIC90 [30] | MIC90 [31]
